Test results as given in ChEMBL document CHEMBL3822423 (J Med Chem, 2016).
pIC50: −log10 of the molar value. Values after ≈ are worked out from the molar mass of the structure shown. Active and inactive are the calls of the source. The calls are words filed in the database; no cut-off is given here.

Experiments:
[1] = Binding affinity to 0 to 6.03 x 10^-5 M Cu2+ assessed as 1:1 compound/metal ion complex formation at 2.23 x 10^-5 M at pH 7.4 by spectrofluorimetric method
Staphylococcus aureus [2] = assay: Binding affinity to methicillin-resistant Staphylococcus aureus […] genomic DNA assessed as decrease in fluorescence intensity at 2 x 10^-5M at 294 K by spectrofluorometric analysis
How it was run: (§1)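 MRSA genomic DNA stock was quantified by absorbance at 260 nm, using ε260 = 6600 L mol⁻¹ cm⁻¹ (as molarity of phosphate). Purity was checked by the A260/A280 ratio.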

Staphylococcus aureus [3] = assay: Binding affinity to methicillin-resistant Staphylococcus aureus double stranded genomic DNA assessed as hypochromic effect by spectroscopic analysis; how it was run: as §1
[4] = Cytotoxicity against human LO2 cells assessed as reduction in cell viability at 128 ug/mL after 72 hrs by MTT assay; format: cell-based; conditions: l02, 72 h
How it was run: (§2)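 PC12 and human hepatocyte LO2 cells were exposed to compound at 8–512 µg/mL in twofold steps. Viability was read by colorimetric MTT assay, with norfloxacin as positive control. Each value is the mean of three replicates.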

[5] = Binding affinity to 4.69 x 10^-5 M Cu2+ at 2.23 x 10^-5 M at pH 7.4 by spectrofluorimetric method
[6] = Cytotoxicity against rat PC12 cells assessed as cell viability at 512 ug/mL after 72 hrs by MTT assay; format: cell-based; conditions: pc-12, 72 h; how it was run: as §2
Staphylococcus aureus [7] = assay: Binding affinity to methicillin-resistant Staphylococcus aureus double stranded genomic DNA assessed as decrease in fluorescence intensity in absence of Cu2+ ions by spectrofluorometric analysis; how it was run: as §1
Staphylococcus aureus [8] = assay: Electrostatic binding to methicillin-resistant Staphylococcus aureus double stranded genomic DNA assessed as Stern-Volmer constant in presence of potassium iodide by steady state quenching analysis; how it was run: as §1
Staphylococcus aureus [9] = assay: Antibacterial activity against Staphylococcus aureus ATCC 25923 after 18 to 24 hrs; format: functional
[10] = Cytotoxicity against rat PC12 cells assessed as cell viability at <512 ug/mL after 72 hrs by MTT assay relative to control; format: cell-based, PC-12; conditions: read-out: Activity; how it was run: as §2
Pseudomonas aeruginosa = assay: Antibacterial activity against Pseudomonas aeruginosa ATCC 9027 after 18 to 24 hrs; format: functional
[11] = Cytotoxicity against human LO2 cells assessed as cell viability at <512 ug/mL after 72 hrs by MTT assay relative to control; format: cell-based, L02; conditions: read-out: Activity; how it was run: as §2
Albumin [12] = target: T1, Albumin (Homo sapiens, UniProt P02768); assay: Binding affinity to human serum albumin at pH 7.4 at 288 K by Scatchard plot analysis; format: ADME; conditions: isolated protein
How it was run: (§3)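 Scatchard treatment of the HSA fluorescence-quenching titration in pH 7.4 solution (excitation 295 nm) at each temperature. It gave the binding constant Kb and the number of binding sites n, with fit correlation R and SD.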

Albumin [13] = target: T1, Albumin; assay: Binding affinity to human serum albumin at pH 7.4 at 303 K by Scatchard plot analysis; format: ADME; conditions: isolated protein; how it was run: as §3
Escherichia coli = assay: Antibacterial activity against Escherichia coli ATCC 25922 after 18 to 24 hrs; format: functional
Micrococcus luteus = assay: Antibacterial activity against Micrococcus luteus ATCC 4698 after 18 to 24 hrs; format: functional; conditions: NCTC 2665
Staphylococcus aureus [14] = assay: Binding affinity to methicillin-resistant Staphylococcus aureus double stranded genomic DNA assessed as decrease in fluorescence intensity at 2.23 x 10^-5M in presence of 20 x 10^-5 M Cu2+ ions by spectrofluorometric analysis; how it was run: as §1
Bacillus = assay: Antibacterial activity against Bacillus proteus ATCC 13315 after 18 to 24 hrs; format: functional
[15] = Antibacterial activity against Eberthella typhosa ATCC 14028 after 18 to 24 hrs; format: functional
[16] = Cytotoxicity against human LO2 cells assessed as cell viability at 512 ug/mL after 72 hrs by MTT assay; format: cell-based; conditions: l02, 72 h; how it was run: as §2
[17] = Cytotoxicity against rat PC12 cells assessed as reduction in cell viability at 128 ug/mL after 72 hrs by MTT assay; format: cell-based; conditions: pc-12, 72 h; how it was run: as §2
[18] = Cytotoxicity against rat PC12 cells assessed as reduction in cell viability at 256 ug/mL after 72 hrs by MTT assay; format: cell-based; conditions: pc-12, 72 h; how it was run: as §2
Albumin [19] = target: T1, Albumin; assay: Binding affinity to human serum albumin at pH 7.4 at 310 K by Scatchard plot analysis; format: ADME; conditions: isolated protein; how it was run: as §3
Staphylococcus aureus [20] = assay: Antibacterial activity against methicillin/quinolone-resistant Staphylococcus aureus ATCC 700699; format: functional
Staphylococcus aureus [21] = assay: Antibacterial activity against methicillin-resistant Staphylococcus aureus N315 after 18 to 24 hrs; format: functional
Bacillus spizizenii = assay: Antibacterial activity against Bacillus subtilis ATCC 6633 after 18 to 24 hrs; format: functional
Staphylococcus aureus [22] = assay: Binding affinity to methicillin-resistant Staphylococcus aureus double stranded genomic DNA assessed as decrease in fluorescence intensity at 2.23 x 10^-5 M in presence of 0.4 x 10^-6 M Cu2+ ions by spectrofluorometric analysis; how it was run: as §1
[23] = Inhibition of Escherichia coli DNA gyrase assessed as reduction in enzyme-mediated supercoiling of pBR322 DNA after 1.5 hrs by agarose gel electrophoresis method
[24] = Cytotoxicity against human LO2 cells assessed as reduction in cell viability at 256 ug/mL after 72 hrs by MTT assay; format: cell-based; conditions: l02, 72 h; how it was run: as §2

T1 sequence (P02768 whole entry): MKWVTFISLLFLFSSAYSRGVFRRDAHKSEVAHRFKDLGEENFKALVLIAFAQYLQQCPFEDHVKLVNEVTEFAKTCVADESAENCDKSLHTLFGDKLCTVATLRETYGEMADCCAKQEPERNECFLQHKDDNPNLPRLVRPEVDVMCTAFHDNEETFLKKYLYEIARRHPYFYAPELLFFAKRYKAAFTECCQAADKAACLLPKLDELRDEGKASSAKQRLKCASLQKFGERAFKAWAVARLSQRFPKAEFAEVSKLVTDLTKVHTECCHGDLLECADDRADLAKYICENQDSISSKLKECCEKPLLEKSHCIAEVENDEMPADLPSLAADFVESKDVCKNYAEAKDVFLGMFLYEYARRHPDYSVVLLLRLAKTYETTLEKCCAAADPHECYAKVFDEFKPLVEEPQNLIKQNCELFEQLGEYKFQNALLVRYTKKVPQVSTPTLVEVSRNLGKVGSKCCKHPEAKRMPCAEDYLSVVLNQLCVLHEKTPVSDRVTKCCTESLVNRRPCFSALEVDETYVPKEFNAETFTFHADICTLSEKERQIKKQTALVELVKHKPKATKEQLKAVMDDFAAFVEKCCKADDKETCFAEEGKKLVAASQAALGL

SMILES: CCn1cc(-c2csc(N)n2)c(=O)c2cc(N3CCCC3)c(Cl)cc21
- Activity [1]: Active
- Activity (Staphylococcus aureus [2]): Active
- Activity (Staphylococcus aureus [3]): 11.4%
- Activity [4]: Non-toxic
- Activity [5]: Active
- Activity [6]: Non-toxic
- Activity (Staphylococcus aureus [7]): inactive
- KSV (Staphylococcus aureus [8]): 30.1 M⁻¹
- MIC (Staphylococcus aureus [9]): 0.6 µg/mL (≈ 1.6 µM)
- viability at 72 h [10]: > 88%
- MIC (Pseudomonas aeruginosa): 0.5 µg/mL (≈ 1.33 µM)
- viability at 72 h [11]: > 88%
- Kb (Albumin [12]): 0.726 ×10⁵ L/mol
- Kb (Albumin [13]): 0.701 ×10⁵ L/mol
- MIC (Escherichia coli): 0.8 µg/mL (≈ 2.13 µM)
- MIC (Micrococcus luteus): 2.7 µg/mL (≈ 7.2 µM)
- Activity (Staphylococcus aureus [14]): Active
- MIC (Bacillus): 1 µg/mL (≈ 2.67 µM)
- MIC [15]: 2 µg/mL (≈ 5.33 µM)
- Activity [16]: Non-toxic
- Activity [17]: Non-toxic
- Activity [18]: Non-toxic
- Kb (Albumin [19]): 0.656 ×10⁵ L/mol
- MIC (Staphylococcus aureus [20]): 16 µg/mL (≈ 42.7 µM)
- MIC (Staphylococcus aureus [21]): 0.8 µg/mL (≈ 2.13 µM)
- MIC (Bacillus spizizenii): 1.3 µg/mL (≈ 3.47 µM)
- Activity (Staphylococcus aureus [22]): Active
- pIC50 [23]: 4.94
- Activity [24]: Non-toxic
